Data on 10 compounds can be found in ChEMBL document CHEMBL1124108, “Antihypertensive thiadiazoles. 2. Vasodilator activity of some 2-aryl-5-guanidino-1,3,4-thiadiazoles” (1988).

In assay [1] the test system is Rattus norvegicus. The assay can be described thus: Maximum percentage reduction in mean blood pressure in metacorticoid (DOCA) hypertensive rats at a standard oral dose of 10 mg/kg. Type of assay: functional. The essentials:
(§1)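 Rats were DOCA hypertensive. For oral dosing, food was withdrawn 18 h before; rats dosed ip were not starved. The vehicle was isotonic saline. Pressure was recorded by transducer under minimal restraint: twice before dosing, then at 1, 2, 3, 5 and 22 h. MABP was taken as diastolic + one-third pulse pressure. The value is the maximum % fall from the mean of the two pretreatment readings, n = 3-5.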

Assay [2] deals with Rattus norvegicus. The assay can be described thus: Maximum percentage reduction in mean blood pressure in metacorticoid (DOCA) hypertensive rats at a standard intraperitoneal dose of 100 mg/kg. Type of assay: functional. The gist of the method:
as §1

For assay [3], the system named is Rattus norvegicus. The experiment in a line: Maximum percentage reduction in mean blood pressure and heart rate in metacorticoid (DOCA) hypertensive rats at a standard intraperitoneal dose of 100 mg/kg. Type of assay: functional.
Assay [4] is filed under the species Rattus norvegicus. The experiment in a line: Increase in diastolic blood pressure for 1 Htz electrical stimulation in the pithed rats. Type of assay: functional, Artery. The essentials: (§2)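 Male rats (200-300 g) were given drug or isotonic saline ip, in groups of five, 2 h before pithing (one reference agent 1 h before). Doses were 50 or 25 mg/kg, or 5 mg/kg for the reference agent. Rats were put under halothane, tracheally cannulated, pithed through the left orbit and ventilated with room air at 50 strokes/min. After iv tubocurarine (1 mg/kg), the whole sympathetic outflow was stimulated at 1, 3 or 6 Hz (0.5 ms, 20 V, 15 s). The rise in diastolic pressure was recorded in mmHg.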

Assay [5] has as its system Rattus norvegicus. The experiment in a line: Increase in diastolic blood pressure for 0.3 ug/kg intravenous dosing of angiotensin in pithed rats. Type of assay: functional, Artery. The essentials: (§3)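 The pithed-rat preparation was used: male rats (200-300 g) got drug or isotonic saline ip in groups of five, 2 h beforehand (one reference agent 1 h). Doses were 50, 25 or 5 mg/kg. Rats were under halothane, cannulated, pithed and ventilated with room air. Noradrenaline (0.1-1.0 µg/kg) or angiotensin (0.03-0.3 µg/kg) was injected iv, and the increase in diastolic pressure was recorded in mmHg.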

Assay [6] concerns Rattus norvegicus. The assay can be described thus: Increase in diastolic blood pressure for 0.1 ug/kg intravenous dosing of angiotensin in pithed rats. Type of assay: functional, Artery. The gist of the method:
as §3

Assay [7] is filed under the species Rattus norvegicus. The experiment in a line: Increase in diastolic blood pressure for 6 Htz electrical stimulation in the pithed rats. Type of assay: functional, Artery. The essentials:
as §2

The subject of assay [8] is Rattus norvegicus. The experiment in a line: Increase in diastolic blood pressure for 0.03 ug/kg intravenous dosing of angiotensin in pithed rats. Type of assay: functional, Artery. The gist of the method:
as §3

The subject of assay [9] is Rattus norvegicus. The assay can be described thus: Increase in diastolic blood pressure for 0.3 ug/kg intravenous dosing of noradrenaline in pithed rats. Type of assay: functional, Artery. The gist of the method:
as §3

The subject of assay [10] is Rattus norvegicus. The assay can be described thus: Increase in diastolic blood pressure for 0.1 ug/kg intravenous dosing of noradrenaline in pithed rats. Type of assay: functional, Artery. The essentials: as §3
For assay [11], the species on record is Rattus norvegicus. The assay can be described thus: Increase in diastolic blood pressure for 3 Htz electrical stimulation in the pithed rats. Type of assay: functional, Artery. The gist of the method:
as §2

The test system of assay [12] is Rattus norvegicus. The experiment in a line: Increase in diastolic blood pressure for 1.0 ug/kg intravenous dosing of noradrenaline in pithed rats. Type of assay: functional, Artery. The gist of the method:
as §3

Assay [13] deals with Rattus norvegicus. The experiment in a line: Maximum percentage reduction in mean arterial blood pressure in metacorticoid (DOCA) hypertensive rats at a standard oral dose of 50 mg/kg. Type of assay: functional. The essentials: as §1
For assay [14], the species on record is Rattus norvegicus. The assay can be described thus: Increase in diastolic blood pressure at 3 Htz electrical stimulation in the pithed rats. Type of assay: functional, Artery. The essentials: as §2
In assay [15] the test system is Rattus norvegicus. The assay can be described thus: Increase in diastolic blood pressure at 0.1 ug/kg intravenous dosing of noradrenaline in pithed rats. Type of assay: functional, Artery. The gist of the method: as §3
The test system of assay [16] is Rattus norvegicus. The experiment in a line: Maximum percentage reduction in mean arterial blood pressure in metacorticoid (DOCA) hypertensive rats at a standard oral dose of 100 mg/kg. Type of assay: functional. The essentials: as §1
For assay [17], the species on record is Rattus norvegicus. The experiment in a line: Increase in diastolic blood pressure at 1 Htz electrical stimulation in the pithed rats. Type of assay: functional, Artery. The gist of the method: as §2
Assay [18] has as its system Rattus norvegicus. The assay can be described thus: Increase in diastolic blood pressure at 1.0 ug/kg intravenous dosing of noradrenaline in pithed rats. Type of assay: functional, Artery. The gist of the method:
as §3

Assay [19] relates to Rattus norvegicus. The experiment in a line: Increase in diastolic blood pressure at 0.3 ug/kg intravenous dosing of noradrenaline in pithed rats. Type of assay: functional, Artery. The essentials: as §3
The subject of assay [20] is Rattus norvegicus. The experiment in a line: Summation of percentage reductions, compared to pretreatment controls, in MABP of DOCA hypertensive rats at 1,2,3,5,8 hr after the 100 mg/kg oral dose. Type of assay: functional. The essentials:
(§4)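 DOCA hypertensive rats (n = 5) were dosed orally. MABP (diastolic + one-third pulse pressure) was read before dosing and at 1, 2, 3, 5 and 8 h. The value is the sum of the % reductions from pretreatment control over these five time points.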

For assay [21], the system named is Rattus norvegicus. The experiment in a line: Increase in diastolic blood pressure at 0.1 ug/kg intravenous dosing of angiotensin in pithed rats. Type of assay: functional, Artery. The essentials: as §3
Assay [22] has as its system Rattus norvegicus. The assay can be described thus: Increase in diastolic blood pressure at 0.03 ug/kg intravenous dosing of angiotensin in pithed rats. Type of assay: functional, Artery. The gist of the method: as §3
Assay [23] is filed under the species Rattus norvegicus. The assay can be described thus: Increase in diastolic blood pressure at 6 Htz electrical stimulation in the pithed rats. Type of assay: functional, Artery. The gist of the method: as §2
The test system of assay [24] is Rattus norvegicus. The assay can be described thus: Increase in diastolic blood pressure at 0.3 ug/kg intravenous dosing of angiotensin in pithed rats. Type of assay: functional, Artery. The essentials: as §3
Assay [25] deals with Rattus norvegicus. The experiment in a line: Summation of percentage reductions, compared to pretreatment controls, in MABP of DOCA hypertensive rats at 1,2,3,5,8 hr after the 50 mg/kg oral dose. Type of assay: functional. The gist of the method:
as §4

In assay [26] the test system is Rattus norvegicus. The assay can be described thus: Maximum percentage reduction in mean blood pressure in metacorticoid (DOCA) hypertensive rats at a standard oral dose of 100 mg/kg. Type of assay: functional. The essentials:
as §1

Assay [27] deals with Rattus norvegicus. The experiment in a line: Maximum percentage reduction in mean blood pressure in metacorticoid (DOCA) hypertensive rats at a standard oral dose of 50 mg/kg. Type of assay: functional. The gist of the method:
as §1

In assay [28] the test system is Rattus norvegicus. The experiment in a line: Increase in diastolic blood pressure at r 0.3 ug/kg intravenous dosing of noradrenaline in pithed rats. Type of assay: functional, Artery. The essentials: as §3

`Nc1cc(N2CCCCC2)nc(N)[n+]1[O-]` [MINOXIDIL] had a Reduction in the assay with Rattus norvegicus [1] of 42%.

`Cl.N=C(N)Nc1nnc(-c2ccc(Cl)cc2)s1` yielded a Reduction with Rattus norvegicus [2] of 18%.

In turn, `COc1ccc(-c2nnc(N=C(N)N)s2)cc1.Cl` had a Reduction with Rattus norvegicus [3] of 28%.

`NNc1nncc2ccccc12` [HYDRALAZINE]: the “Increase in blood pressure” value in the assay listed under Rattus norvegicus [4] is reported as 28 mmHg; with Rattus norvegicus [5], 38 mmHg; in the assay on Rattus norvegicus [6] it was 21 mmHg; in the assay filed under Rattus norvegicus [7] it was 54 mmHg; in the assay with Rattus norvegicus [8] it was 8 mmHg; with Rattus norvegicus [9] it was 15 mmHg. Moreover, the figures for the “Increase in blood pressure” value with Rattus norvegicus [10], in the assay filed under Rattus norvegicus [11] and with Rattus norvegicus [12] were 8 mmHg, 42 mmHg and 28 mmHg, respectively.

On to `Cc1ccccc1-c1nnc(N=C(N)N)s1.Cl`, for which the figures for the Reduction in the assay with Rattus norvegicus [13] and in the assay with Rattus norvegicus [16] were 36% and 41%, respectively. Besides, the “Increase in blood pressure” value was determined as 29 mmHg in the assay filed under Rattus norvegicus [14]; 12 mmHg with Rattus norvegicus [15]; 13 mmHg in the assay filed under Rattus norvegicus [17]; 39 mmHg in the assay with Rattus norvegicus [18]; 23 mmHg in the assay with Rattus norvegicus [19]; 9 mmHg in the assay with Rattus norvegicus [21]. Further, the entries for the “Increase in blood pressure” value with Rattus norvegicus [22], in the assay listed under Rattus norvegicus [23] and with Rattus norvegicus [24] were 2 mmHg, 35 mmHg and 22 mmHg, respectively. For the same compound, the results for the “Summation MABP” value in the assay on Rattus norvegicus [20] and in the assay on Rattus norvegicus [25] were 167 and 115, respectively.

With `CCCC/N=C(/N)Nc1nnc(-c2ccccc2C)s1.Cl`, the Reduction with Rattus norvegicus [13] is listed as 31%; in the assay on Rattus norvegicus [16], 39%. The “Increase in blood pressure” value in the assay listed under Rattus norvegicus [14] turned out to be 20 mmHg; in the assay on Rattus norvegicus [19], 42 mmHg; in the assay with Rattus norvegicus [21] it was 23 mmHg. Besides, the results for the “Summation MABP” value in the assay on Rattus norvegicus [20] and in the assay with Rattus norvegicus [25] were 159 and 126, respectively.

With `COCC/N=C(/N)Nc1nnc(-c2ccccc2C)s1.Cl`, the “Increase in blood pressure” value is 30 mmHg in the assay filed under Rattus norvegicus [4]; 44 mmHg with Rattus norvegicus [5]; 28 mmHg in the assay on Rattus norvegicus [6]; 65 mmHg in the assay listed under Rattus norvegicus [7]; 14 mmHg in the assay on Rattus norvegicus [8]; 25 mmHg with Rattus norvegicus [9]. Moreover, the “Increase in blood pressure” value in the assay on Rattus norvegicus [10] is on record as 13 mmHg; in the assay filed under Rattus norvegicus [11], 52 mmHg; with Rattus norvegicus [12] it was 45 mmHg. In addition, the values for the Reduction in the assay with Rattus norvegicus [26] and in the assay with Rattus norvegicus [27] were 37% and 29%, respectively. The “Summation MABP” value with Rattus norvegicus [20] was found to be 157; with Rattus norvegicus [25] it was 113.

In the case of `Cl.N=C(N)Nc1nnc(-c2ccccc2Br)s1`, the “Increase in blood pressure” value is recorded as 17 mmHg in the assay listed under Rattus norvegicus [4]; 17 mmHg with Rattus norvegicus [5]; 7 mmHg in the assay on Rattus norvegicus [6]; 38 mmHg in the assay listed under Rattus norvegicus [7]; 3 mmHg with Rattus norvegicus [8]; 27 mmHg with Rattus norvegicus [9]. The “Increase in blood pressure” value with Rattus norvegicus [10] came out at 13 mmHg; in the assay filed under Rattus norvegicus [11] it was 31 mmHg; in the assay with Rattus norvegicus [12], 50 mmHg. The Reduction came out at 41% in the assay with Rattus norvegicus [26] and 29% in the assay with Rattus norvegicus [27].

Turning to `N=C(N)Nc1nnc(-c2c(Cl)cccc2Cl)s1`, the Reduction in the assay on Rattus norvegicus [3] turned out to be 34%.

With `Cc1ccccc1-c1nnc(NC2=NCCN2)s1.Cl`, the “Increase in blood pressure” value in the assay on Rattus norvegicus [28] is given as 21 mmHg; in the assay filed under Rattus norvegicus [14], 34 mmHg; in the assay with Rattus norvegicus [15] it was 10 mmHg; in the assay filed under Rattus norvegicus [17], 17 mmHg; in the assay on Rattus norvegicus [18] it was 44 mmHg; with Rattus norvegicus [21] it was 27 mmHg. Moreover, the “Increase in blood pressure” value with Rattus norvegicus [22] was 15 mmHg; in the assay filed under Rattus norvegicus [23], 45 mmHg; with Rattus norvegicus [24], 43 mmHg. Besides, the Reduction in the assay on Rattus norvegicus [13] came to 28%; with Rattus norvegicus [16], 43%. The “Summation MABP” value in the assay with Rattus norvegicus [20] was 194; with Rattus norvegicus [25] it was 117.
